Test [1] concerns the target T1, Tubulin (Sus scrofa) (UniProt P02554+P02550). Kind of test: Binding affinity to porcine tubulin incubated for 30 mins followed by UV irradiation at 365 nm for 30 seconds at distance of 10 cm on ice by SDS-PAGE analysis. The class given is protein assay. An outline of the steps: (§1)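 Tubulin (2 µM) in MES buffer pH 6.8 with 1 mM GTP and 2% DMSO, incubated with compound 30 min at 37 °C. Irradiated at 365 nm, 10 cm, on ice, 0–30 s. Separated by 10% SDS–PAGE and blotted to PVDF. Labelled tubulin detected with streptavidin–HRP/ECL chemiluminescence.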

The target in test [2] is Tubulin (Sus scrofa, UniProt P02554+P02550). Kind of test: Binding affinity to porcine tubulin after 1 hr by spectrofluorometric analysis. The class given is protein assay. Summed up: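 Purified porcine tubulin (0.5 µM) in MES buffer pH 6.8 at 37 °C, titrated with compound. Kd derived from the quenching titration.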
Test [3] has as its target T1, Tubulin (Sus scrofa). Kind of test: Ratio of compound Kd to plinabulin Kd for porcine tubulin. Type of test: protein assay.
Test [4] addresses T1, Tubulin (Sus scrofa). The test can be described thus: Binding affinity to porcine tubulin at 2 uM incubated for 30 mins by SDS-PAGE analysis. The class given is protein assay. Summed up:
as §1

In test [5] the target is T1, Tubulin (Sus scrofa). Kind of test: Binding affinity to porcine tubulin at 2 uM incubated for 30 mins followed by UV irradiation at 365 nm at distance of 10 cm on ice by SDS-PAGE analysis in presence of D-biotin. The class given is protein assay. Summed up:
(§2)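 Competition labelling. […] Probe (2 µM, 2% DMSO final) was then added for 30 min at 37 °C. Irradiated at 365 nm, 10 cm, on ice for 30 s. Read by 10% SDS–PAGE and streptavidin–HRP/ECL blot.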

The target of test [6] is T1, Tubulin (Sus scrofa). The test can be described thus: Binding affinity to porcine tubulin at 2 uM incubated for 30 mins followed by UV irradiation at 365 nm at distance of 10 cm on ice by SDS-PAGE analysis. Type of test: protein assay. Particulars: TDE = time-dependent effect. An outline of the steps: as §1
For test [7], the system named is HT-29. Kind of test: Ratio of compound IC50 to plinabulin IC50 for human HT-29 cells. The class given is functional.
The target of test [8] is T1, Tubulin (Sus scrofa). Kind of test: Binding affinity to porcine tubulin at 2 uM incubated for 30 mins followed by UV irradiation at 365 nm at distance of 10 cm on ice by SDS-PAGE analysis in presence of colchicine. The class given is protein assay. An outline of the steps: as §2
Test [9] relates to HT-29. Kind of test: Cytotoxicity against human HT-29 cells after 72 hrs by XTT/PMS method. Type of test: functional, cell-based. The settings on record: HT-29, 72 h. An outline of the steps:
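HT-29 colorectal adenocarcinoma cells in McCoy's 5A with 10% FBS, seeded at 5000 cells/well the day before. DMSO stocks serially diluted to 20 µM–2 pM final, exposed 72 h. XTT 0.1 mg/mL with 25 µM PMS added for 1 h. Formazan read at 492 nm, corrected at 690 nm. IC50 from triplicate experiments.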

Test [10] deals with T1, Tubulin (Sus scrofa). The test can be described thus: Binding affinity to porcine tubulin at 2 uM incubated for 30 mins followed by UV irradiation at 365 nm at distance of 10 cm on ice by SDS-PAGE analysis in presence of plinabulin. Type of test: protein assay. Summed up: as §2

Active and inactive are the calls of the source. No cut-off for these calls is given here.

T1 sequence (P02550 whole entry, looked up): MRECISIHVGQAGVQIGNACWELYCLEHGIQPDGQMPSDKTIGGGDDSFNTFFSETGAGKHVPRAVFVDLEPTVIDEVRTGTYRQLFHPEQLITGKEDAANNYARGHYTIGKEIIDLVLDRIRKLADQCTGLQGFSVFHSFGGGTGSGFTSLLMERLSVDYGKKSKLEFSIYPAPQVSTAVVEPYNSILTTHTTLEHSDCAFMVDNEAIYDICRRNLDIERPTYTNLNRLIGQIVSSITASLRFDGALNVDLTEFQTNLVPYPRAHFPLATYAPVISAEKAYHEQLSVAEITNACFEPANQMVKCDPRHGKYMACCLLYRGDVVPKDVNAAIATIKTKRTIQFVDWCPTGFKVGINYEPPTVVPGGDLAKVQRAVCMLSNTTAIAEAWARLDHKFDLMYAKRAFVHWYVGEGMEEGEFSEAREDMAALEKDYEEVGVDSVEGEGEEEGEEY
T1 sequence (P02554 whole entry, looked up): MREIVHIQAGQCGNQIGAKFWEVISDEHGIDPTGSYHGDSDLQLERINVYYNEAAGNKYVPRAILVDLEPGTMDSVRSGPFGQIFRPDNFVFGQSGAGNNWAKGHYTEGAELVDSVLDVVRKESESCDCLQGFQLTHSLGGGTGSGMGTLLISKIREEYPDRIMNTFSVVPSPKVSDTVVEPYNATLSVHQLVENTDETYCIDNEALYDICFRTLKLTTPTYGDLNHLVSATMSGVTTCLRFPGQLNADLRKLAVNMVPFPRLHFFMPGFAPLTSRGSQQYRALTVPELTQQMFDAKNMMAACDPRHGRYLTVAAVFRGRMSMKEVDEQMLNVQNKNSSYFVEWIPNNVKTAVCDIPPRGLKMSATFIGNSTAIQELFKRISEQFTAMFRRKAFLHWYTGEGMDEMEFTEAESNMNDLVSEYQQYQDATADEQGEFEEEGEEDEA

By Kd is commonly meant a measure of binding affinity in units of concentration. As a reminder, the IC50 is the concentration needed to halve the response being measured. A low value points to greater potency in that assay. Take `CC(C)(Cc1cn(CCCNC(=O)CCCCCNC(=O)CCCCCNC(=O)CCCC[C@@H]2SC[C@@H]3NC(=O)N[C@@H]32)nn1)c1ocnc1/C=c1\[nH]c(=O)/c(=C/c2cccc(C(=O)c3ccccc3)c2)[nH]c1=O` (stereo in doubt): the Activity entry is “Dose-dependent effect” in test [1] and “tde” in test [6]. Also, in test [2], the Kd was determined as 17.9 µM. The Ratio in test [3] came out at 17. For the same compound, the outcome in [4], in [5], in [8] and in test [10] was inactive. In addition, the “Ratio IC50” value in test [7] is on record as 725. In test [9], it took 9.79 µM to reach half-maximal inhibition (IC50).
Take `COc1cc2c(c(OC)c1OC)-c1ccc(OC)c(=O)cc1[C@@H](NC(C)=O)CC2` [COLCHICINE]: it took 0.0166 µM to reach half-maximal inhibition in test [9] (IC50).
On the same count and under the same terms, next, `CC(C)(C)c1[nH]cnc1/C=c1\[nH]c(=O)/c(=C/c2ccccc2)[nH]c1=O` [PLINABULIN]: 0.0135 µM.

These data come from ChEMBL document CHEMBL1641522 (Bioorg Med Chem, 2011).
